Source: ChEMBL document CHEMBL2086331, “Novel triazolopyridylbenzamides as potent and selective p38α inhibitors” (Bioorg Med Chem Lett, 2012)
Each block holds one compound with its values, some of them ahead of it.

What was measured:
[1] = tested on: Blood; assay: Inhibition of LPS-induced TNFalpha production in human whole blood; assay type: functional, tissue-based
[2] = Stability in rat hepatic microsomes assessed as compound turnover at 5 uM incubated for 30 mins in presence of NADPH; assay type: ADME; settings: liver microsomes, read-out: Drug degradation
In short: (§1)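 Rat or human hepatic microsomes (1 mg/mL) with NADPH, test compound 5 µM, 30 min at 37 °C; readout is % turnover of parent.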

[3] = Stability in human hepatic microsomes assessed as compound turnover at 5 uM incubated for 30 mins in presence of NADPH; assay type: ADME; settings: liver microsomes, read-out: Drug degradation; in short: as §1
[4] = Passive permeability from basolateral to apical side in human Caco2 cells at 12.5 uM; assay type: ADME, cell-based; settings: Caco-2, read-out: permeability
In short: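 Caco-2 monolayer, test compound 12.5 µM; passive apparent permeability measured in both AB and BA directions, reported in 10^-6 cm/s.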

[5] = tested on: CHO; assay: Cytotoxicity against CHO cells at 200 uM; assay type: cell-based, Cricetulus griseus; settings: chinese hamster
[6] = Protein binding in rat plasma; assay type: ADME, cell-free; settings: read-out: PPB (converted)
[7] = Protein binding in human plasma; assay type: ADME, cell-free; settings: read-out: PPB (converted)
[8] = Half life in Wistar rat at 1 mg/kg, iv; assay type: ADME, organism-based; parameters: dose 1 mg/kg, route intravenous; settings: in vivo
In short: (§2)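 Wistar rats, single dose either iv 1 mg/kg in 40% PEG + 0.4% HCl 1 N, or oral 10 mg/kg in 0.5% methylcellulose + 0.1% Tween 80; plasma PK parameters reported as mean values (n = 2).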

[9] = AUC in Wistar rat at 1 mg/kg, iv; assay type: ADME, organism-based; parameters: dose 1 mg/kg, route intravenous; settings: plasma; in short: as §2
[10] = Clearance in Wistar rat at 1 mg/kg, iv; assay type: ADME, organism-based; parameters: dose 1 mg/kg, route intravenous; settings: in vivo; in short: as §2
[11] = Volume of distribution at steady state in Wistar rat at 1 mg/kg, iv; assay type: ADME, organism-based; parameters: dose 1 mg/kg, route intravenous; settings: in vivo, read-out: Vdss; in short: as §2
[12] = Cmax in Wistar rat at 10 mg/kg, po; assay type: ADME, organism-based; parameters: dose 10 mg/kg, route oral; settings: in vivo; in short: as §2
[13] = AUC in Wistar rat at 10 mg/kg, po; assay type: ADME, organism-based; parameters: dose 10 mg/kg, route oral; settings: plasma; in short: as §2
[14] = Oral bioavailability in Wistar rat at 10 mg/kg; assay type: ADME, organism-based; settings: in vivo; in short: as §2
[15] = AUC in beagle dog at 1 mg/kg, iv; assay type: ADME, organism-based, Canis lupus familiaris; parameters: dose 1 mg/kg, route intravenous; settings: plasma
In short: (§3)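 Beagle dogs dosed 1 mg/kg iv or 1 mg/kg po; pharmacokinetic parameters reported as mean values of n = 2 animals.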

[16] = Clearance in beagle dog at 1 mg/kg, iv; assay type: ADME, organism-based, Canis lupus familiaris; parameters: dose 1 mg/kg, route intravenous; settings: in vivo; in short: as §3
[17] = Volume of distribution at steady state in beagle dog at 1 mg/kg, iv; assay type: ADME, organism-based, Canis lupus familiaris; parameters: dose 1 mg/kg, route intravenous; settings: in vivo, read-out: Vdss; in short: as §3
[18] = Cmax in beagle dog at 1 mg/kg, po; assay type: ADME, organism-based, Canis lupus familiaris; parameters: dose 1 mg/kg, route oral; settings: in vivo; in short: as §3
[19] = AUC in beagle dog at 1 mg/kg, po; assay type: ADME, organism-based, Canis lupus familiaris; parameters: dose 1 mg/kg, route oral; settings: plasma; in short: as §3
[20] = Oral bioavailability in beagle dog at 1 mg/kg; assay type: ADME, organism-based, Canis lupus familiaris; settings: in vivo; in short: as §3
[21] = Half life in beagle dog at 1 mg/kg, iv; assay type: ADME, organism-based, Canis lupus familiaris; parameters: dose 1 mg/kg, route intravenous; settings: in vivo; in short: as §3
[22] = tested on: CHO; assay: Toxicity against CHO cells; assay type: cell-based, Cricetulus griseus; settings: chinese hamster
[23] = target: T1, Cytochrome P450 1A2 (Homo sapiens, UniProt P05177); assay: Inhibition of CYP1A2 at < 25 uM; assay type: ADME
T1 sequence (P05177 whole entry): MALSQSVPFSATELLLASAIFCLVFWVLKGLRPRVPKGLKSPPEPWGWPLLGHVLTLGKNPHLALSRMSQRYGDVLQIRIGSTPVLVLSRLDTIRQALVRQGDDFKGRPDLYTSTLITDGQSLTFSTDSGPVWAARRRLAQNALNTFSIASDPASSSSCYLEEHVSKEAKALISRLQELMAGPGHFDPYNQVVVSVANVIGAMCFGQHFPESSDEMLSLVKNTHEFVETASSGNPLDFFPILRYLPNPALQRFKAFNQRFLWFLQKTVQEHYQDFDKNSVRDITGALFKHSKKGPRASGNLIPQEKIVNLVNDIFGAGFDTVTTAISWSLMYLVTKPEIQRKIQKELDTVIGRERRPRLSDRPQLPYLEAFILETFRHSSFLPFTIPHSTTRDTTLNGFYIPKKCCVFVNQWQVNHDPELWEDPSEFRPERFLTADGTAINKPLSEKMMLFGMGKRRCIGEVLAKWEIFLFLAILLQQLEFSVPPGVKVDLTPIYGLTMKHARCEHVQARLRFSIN

[24] = target: Cytochrome P450 3A4 (Homo sapiens, UniProt P08684); assay: Inhibition of CYP3A4 at < 25 uM; assay type: ADME
Chain of Cytochrome P450 3A4 (P08684 whole entry): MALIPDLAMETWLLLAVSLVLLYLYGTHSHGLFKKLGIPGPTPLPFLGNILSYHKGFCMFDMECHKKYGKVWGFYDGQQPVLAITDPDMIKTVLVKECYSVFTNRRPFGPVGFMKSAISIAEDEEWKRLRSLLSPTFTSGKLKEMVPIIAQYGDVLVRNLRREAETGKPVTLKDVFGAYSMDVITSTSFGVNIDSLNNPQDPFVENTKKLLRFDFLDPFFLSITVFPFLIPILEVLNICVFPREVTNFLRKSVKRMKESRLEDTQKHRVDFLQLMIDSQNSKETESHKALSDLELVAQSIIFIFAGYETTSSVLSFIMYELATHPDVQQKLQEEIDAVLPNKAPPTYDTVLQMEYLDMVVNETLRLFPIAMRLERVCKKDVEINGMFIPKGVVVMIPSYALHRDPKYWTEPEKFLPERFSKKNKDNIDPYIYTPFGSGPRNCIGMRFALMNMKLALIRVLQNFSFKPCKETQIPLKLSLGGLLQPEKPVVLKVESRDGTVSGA

[25] = target: Cytochrome P450 2C9 (Homo sapiens, UniProt P11712); assay: Inhibition of CYP2C9 at < 25 uM; assay type: ADME
Chain of Cytochrome P450 2C9 (P11712 whole entry): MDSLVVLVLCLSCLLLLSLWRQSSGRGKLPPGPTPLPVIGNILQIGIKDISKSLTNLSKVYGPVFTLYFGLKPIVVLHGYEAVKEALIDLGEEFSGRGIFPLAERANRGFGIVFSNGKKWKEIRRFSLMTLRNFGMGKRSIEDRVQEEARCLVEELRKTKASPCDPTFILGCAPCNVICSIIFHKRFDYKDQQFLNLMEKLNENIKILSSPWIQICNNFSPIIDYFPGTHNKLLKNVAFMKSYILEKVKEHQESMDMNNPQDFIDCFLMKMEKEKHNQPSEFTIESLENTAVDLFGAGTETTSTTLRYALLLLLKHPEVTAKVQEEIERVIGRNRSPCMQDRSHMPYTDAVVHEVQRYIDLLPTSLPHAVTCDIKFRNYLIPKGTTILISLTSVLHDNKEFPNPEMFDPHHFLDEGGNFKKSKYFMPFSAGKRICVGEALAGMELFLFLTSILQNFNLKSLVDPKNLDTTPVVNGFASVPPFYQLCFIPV

[26] = target: Cytochrome P450 2C19 (Homo sapiens, UniProt P33261); assay: Inhibition of CYP2C19 at < 25 uM; assay type: ADME
Chain of Cytochrome P450 2C19 (P33261 whole entry): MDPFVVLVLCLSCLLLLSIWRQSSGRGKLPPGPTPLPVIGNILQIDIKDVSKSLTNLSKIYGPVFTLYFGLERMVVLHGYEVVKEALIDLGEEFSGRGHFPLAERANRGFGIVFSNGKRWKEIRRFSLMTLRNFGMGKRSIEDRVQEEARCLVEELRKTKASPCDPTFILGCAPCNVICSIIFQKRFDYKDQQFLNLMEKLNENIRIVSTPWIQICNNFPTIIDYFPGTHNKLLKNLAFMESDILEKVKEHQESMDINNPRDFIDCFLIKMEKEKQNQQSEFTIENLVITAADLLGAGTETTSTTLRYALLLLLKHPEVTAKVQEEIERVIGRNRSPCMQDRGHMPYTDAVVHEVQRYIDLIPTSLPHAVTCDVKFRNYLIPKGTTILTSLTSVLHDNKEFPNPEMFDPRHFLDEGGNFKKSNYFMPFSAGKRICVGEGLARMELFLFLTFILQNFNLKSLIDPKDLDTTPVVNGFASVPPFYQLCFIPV

[27] = target: Cytochrome P450 2D6 (Homo sapiens, UniProt P10635); assay: Inhibition of CYP2D6 at < 25 uM; assay type: ADME
Chain of Cytochrome P450 2D6 (P10635 whole entry): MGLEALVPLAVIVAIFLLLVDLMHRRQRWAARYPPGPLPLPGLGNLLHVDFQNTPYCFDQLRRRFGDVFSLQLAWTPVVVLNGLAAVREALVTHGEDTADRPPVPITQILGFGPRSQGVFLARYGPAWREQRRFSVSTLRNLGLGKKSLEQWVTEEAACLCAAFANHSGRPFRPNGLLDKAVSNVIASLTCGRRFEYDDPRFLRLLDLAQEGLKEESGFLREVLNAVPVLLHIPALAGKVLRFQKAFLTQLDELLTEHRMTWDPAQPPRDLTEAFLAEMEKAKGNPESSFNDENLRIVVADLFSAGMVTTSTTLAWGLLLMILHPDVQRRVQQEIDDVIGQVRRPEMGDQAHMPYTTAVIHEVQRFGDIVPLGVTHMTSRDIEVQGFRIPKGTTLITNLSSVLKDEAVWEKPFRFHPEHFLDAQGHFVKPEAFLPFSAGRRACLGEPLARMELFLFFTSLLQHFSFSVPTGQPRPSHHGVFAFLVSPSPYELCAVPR

[28] = target: RAF proto-oncogene serine/threonine-protein kinase (Homo sapiens, UniProt P04049); assay: Inhibition of c-Raf
Chain of RAF proto-oncogene serine/threonine-protein kinase (P04049 whole entry): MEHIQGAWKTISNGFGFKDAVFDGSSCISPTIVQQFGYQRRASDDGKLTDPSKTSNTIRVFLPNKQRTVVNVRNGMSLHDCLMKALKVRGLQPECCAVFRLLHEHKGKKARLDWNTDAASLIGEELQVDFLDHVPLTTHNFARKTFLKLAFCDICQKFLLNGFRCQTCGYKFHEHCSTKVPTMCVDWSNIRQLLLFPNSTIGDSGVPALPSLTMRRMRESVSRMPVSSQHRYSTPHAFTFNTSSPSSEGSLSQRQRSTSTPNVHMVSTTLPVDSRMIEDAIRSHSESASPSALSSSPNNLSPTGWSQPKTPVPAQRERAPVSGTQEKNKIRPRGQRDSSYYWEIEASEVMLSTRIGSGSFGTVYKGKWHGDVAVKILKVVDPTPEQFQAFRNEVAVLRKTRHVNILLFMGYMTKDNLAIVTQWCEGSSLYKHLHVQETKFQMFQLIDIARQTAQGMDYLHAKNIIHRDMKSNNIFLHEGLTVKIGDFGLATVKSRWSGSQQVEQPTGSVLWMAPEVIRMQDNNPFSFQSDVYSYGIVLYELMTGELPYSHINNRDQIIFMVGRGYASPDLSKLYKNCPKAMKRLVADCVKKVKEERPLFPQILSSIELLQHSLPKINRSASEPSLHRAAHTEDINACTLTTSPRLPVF

[29] = tested on: Rattus norvegicus; assay: Inhibition of TNFalpha release in rat LPS-induced endotoxemia model dosed orally 1 hr prior to LPS challenge and measured 1.5 hrs post LPS challenge; assay type: functional; settings: po
In short: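 Rats given compound orally 1 h before LPS challenge to induce endotoxemia; plasma TNFα quantified 1.5 h after LPS, at peak TNF production.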

[30] = tested on: Rattus norvegicus; assay: Antiarthritic effect in rat adjuvant-induced arthritis model assessed as inhibition of right paw edema at 3 mg/kg, po dosed daily during last 10 days of test; assay type: functional; settings: 240 h
In short: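 Arthritis induced by complete Freund's adjuvant injected into left hind paw; oral compound daily over final 10 days of protocol; right (non-injected) paw volume monitored, result as % inhibition of oedema.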

[31] = in vitro; settings: human, Caco-2
[32] = target: Proto-oncogene tyrosine-protein kinase receptor Ret (Homo sapiens, UniProt P07949); assay: Inhibition of RET
Chain of Proto-oncogene tyrosine-protein kinase receptor Ret (P07949 whole entry): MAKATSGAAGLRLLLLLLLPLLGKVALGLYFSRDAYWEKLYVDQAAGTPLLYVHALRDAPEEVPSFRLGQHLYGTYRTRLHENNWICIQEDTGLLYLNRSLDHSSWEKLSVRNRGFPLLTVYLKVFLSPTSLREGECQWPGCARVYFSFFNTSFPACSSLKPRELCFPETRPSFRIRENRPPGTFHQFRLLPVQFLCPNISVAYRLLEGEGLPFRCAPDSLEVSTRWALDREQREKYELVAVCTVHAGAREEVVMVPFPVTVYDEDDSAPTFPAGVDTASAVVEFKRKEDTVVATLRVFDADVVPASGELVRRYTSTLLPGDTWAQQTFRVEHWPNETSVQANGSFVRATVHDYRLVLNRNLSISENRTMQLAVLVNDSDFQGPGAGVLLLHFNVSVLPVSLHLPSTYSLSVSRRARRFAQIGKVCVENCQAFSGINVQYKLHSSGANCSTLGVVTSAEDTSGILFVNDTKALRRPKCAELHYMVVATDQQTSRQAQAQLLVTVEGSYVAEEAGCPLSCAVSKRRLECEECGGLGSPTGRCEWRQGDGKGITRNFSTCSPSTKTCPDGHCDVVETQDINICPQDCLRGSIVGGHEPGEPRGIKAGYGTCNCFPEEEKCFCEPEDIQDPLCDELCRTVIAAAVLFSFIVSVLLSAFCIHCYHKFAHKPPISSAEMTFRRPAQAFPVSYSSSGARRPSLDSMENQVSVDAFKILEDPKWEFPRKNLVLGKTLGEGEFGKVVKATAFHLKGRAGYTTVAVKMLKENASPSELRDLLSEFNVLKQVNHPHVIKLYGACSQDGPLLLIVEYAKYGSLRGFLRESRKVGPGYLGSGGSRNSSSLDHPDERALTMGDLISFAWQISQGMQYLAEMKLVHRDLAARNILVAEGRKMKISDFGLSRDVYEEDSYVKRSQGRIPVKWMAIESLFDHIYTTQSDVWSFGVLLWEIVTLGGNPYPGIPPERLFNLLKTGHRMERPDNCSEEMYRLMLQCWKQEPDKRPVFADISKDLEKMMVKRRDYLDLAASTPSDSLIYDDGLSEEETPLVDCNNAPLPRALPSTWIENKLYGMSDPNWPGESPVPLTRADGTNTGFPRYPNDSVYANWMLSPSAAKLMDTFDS

SMILES: Cc1c(F)cc(C(=O)NC2CC2)cc1-c1ccn2c(C3CCC3)nnc2c1
IC50 [1]: 550 nM

SMILES: Cc1c(F)cc(C(=O)NC2CC2)cc1-c1ccn2c(C3CC3)nnc2c1
IC50 [1]: 213 nM

SMILES: Cc1c(F)cc(C(=O)NC2CC2)cc1-c1ccn2c(C3(C)CC3)nnc2c1
IC50 [1]: 117 nM

SMILES: CC(C)(C)c1nnc2ccc(Sc3ccc(F)cc3F)cn12
IC50 [1]: 143 nM

SMILES: Cc1c(F)cc(C(=O)NC2CC2)cc1-c1c(F)cn2c(C(C)C)nnc2c1F
IC50 [1]: 467 nM

SMILES: Cc1c(F)cc(C(=O)NC2CC2)cc1-c1c(F)cn2c(C(C)(C)N)nnc2c1F
IC50 [1]: 822 nM

SMILES: Cc1c(F)cc(C(=O)NC2CC2)cc1-c1ccn2c(C3CCOCC3)nnc2c1
IC50 [1]: 405 nM

The remaining compounds from weak to strong by IC50 [1], led by results:

IC50 [1]: 116 nM
metabolised at 0.5 h, 5 µM [2]: < 5%
metabolised at 0.5 h, 5 µM [3]: 6%
Papp B→A at 12.5 µM [4]: 25 ×10⁻⁶ cm/s
fraction unbound [6]: 0.25
fraction unbound [7]: 0.21
half-life [8]: 3.3 h
AUC [9]: 8010 ng·h/mL
clearance [10]: 2.3 mL/min/kg
Vd [11]: 0.57 L/kg
Cmax [12]: 3470 ng/mL
AUC [13]: 38600 ng·h/mL
bioavailability [14]: 50%
AUC [15]: 6440 ng·h/mL
clearance [16]: 2.7 mL/min/kg
Vd [17]: 1.6 L/kg
Cmax [18]: 185 ng/mL
AUC [19]: 5060 ng·h/mL
bioavailability [20]: 79%
half-life [21]: 7.3 h
inhibition (INH) [23]: Not Active
inhibition (INH) [24]: Not Active
inhibition (INH) [25]: Not Active
inhibition (INH) [26]: Not Active
inhibition (INH) [27]: Not Active
IC50 [32]: 2000 nM
Papp A→B at 12.5 µM [31]: 41 ×10⁻⁶ cm/s
SMILES: Cc1c(F)cc(C(=O)NC2CC2)cc1-c1c(F)cn2c(C(C)(C)C)nnc2c1F
Activity [5]: 33%
Activity [22]: Non-toxic
ED50 [29]: 1.36 mg/kg
inhibition in vivo at 3 mg/kg [30]: 67%

IC50 [1]: 115 nM
SMILES: Cc1c(F)cc(C(=O)NC2CC2)cc1-c1ccn2c(C(C)C)nnc2c1

IC50 [1]: 98 nM
SMILES: Cc1ccc(C(=O)NC2CC2)cc1-c1ccc2c(N3CCCCC3)noc2c1

IC50 [1]: 84 nM
SMILES: Cc1c(F)cc(C(=O)NC2CC2)cc1-c1ccn2c(C(C)(C)N(C)C)nnc2c1

IC50 [1]: 42 nM
SMILES: Cc1ccc(C(=O)NC2CC2)cc1-c1ccn2c(C(C)C)nnc2c1

IC50 [1]: 30 nM
metabolised at 0.5 h, 5 µM [2]: < 5%
metabolised at 0.5 h, 5 µM [3]: < 5%
Papp B→A at 12.5 µM [4]: 18 ×10⁻⁶ cm/s
fraction unbound [6]: 0.39
fraction unbound [7]: 0.42
half-life [8]: 3.4 h
AUC [9]: 2120 ng·h/mL
clearance [10]: 7.8 mL/min/kg
Vd [11]: 2 L/kg
Cmax [12]: 2600 ng/mL
AUC [13]: 19400 ng·h/mL
bioavailability [14]: 93%
AUC [15]: 1690 ng·h/mL
clearance [16]: 9.9 mL/min/kg
Vd [17]: 1.7 L/kg
Cmax [18]: 215 ng/mL
AUC [19]: 1260 ng·h/mL
bioavailability [20]: 75%
half-life [21]: 2.5 h
inhibition (INH) [23]: Not Active
inhibition (INH) [24]: Not Active
inhibition (INH) [25]: Not Active
inhibition (INH) [26]: Not Active
inhibition (INH) [27]: Not Active
IC50 [28]: 3200 nM
Papp A→B at 12.5 µM [31]: 15 ×10⁻⁶ cm/s
SMILES: Cc1ccc(C(=O)NC2CC2)cc1-c1ccn2c(C(C)(C)C)nnc2c1
Activity [5]: 50%
Activity [22]: Non-toxic
ED50 [29]: 0.26 mg/kg
inhibition in vivo at 3 mg/kg [30]: 60%

IC50 [1]: 25 nM
SMILES: Cc1ccc(C(=O)NC2CC2)cc1-c1ccn2c(C3CC3)nnc2c1

IC50 [1]: 20 nM
SMILES: Cc1ccc(C(=O)NC2CC2)cc1-c1ccn2c(-c3ccccc3Cl)nnc2c1

IC50 [1]: 7.2 nM
SMILES: Cc1c(F)cc(C(=O)NC2CC2)cc1-c1ccn2c(-c3ccccc3Cl)nnc2c1
